# Test system: Fibroblast
# Experiment: Multiplex assay against human fibroblast
# Type: toxicity, cell-based
# Procedure, shortened: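 Live cells carried four stains from seeding: Hoechst33342, BioTracker Green Microtubule Cytoskeleton Dye, MitoTracker Red and Annexin V Alexa Fluor 680. They were imaged on a CQ1 microscope at 37°C and 5% CO2 after compound addition. Using CellPathfinder machine-learning gating, cells were split into Hoechst high-intensity objects or normal cells, normal cells into healthy, pyknosed or fragmented nuclei, and pyknosed cells into mitotic or apoptotic; tubulin, mitochondrial-mass and membrane-permeability phenotypes are per cents of healthy-nucleus cells.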
# [1] = 12 h, 1 µM, compound concentration 1 uM, replicate 1
# [2] = 12 h, 1 µM, compound concentration 1 uM, replicate 2
# [3] = 12 h, 10 µM, compound concentration 10 uM, replicate 1
# [4] = 12 h, 10 µM, compound concentration 10 uM, replicate 2
# [5] = 24 h, 1 µM, compound concentration 1 uM, replicate 1
# [6] = 24 h, 1 µM, compound concentration 1 uM, replicate 2
# [7] = 24 h, 10 µM, compound concentration 10 uM, replicate 1
# [8] = 24 h, 10 µM, compound concentration 10 uM, replicate 2
# [9] = 48 h, 1 µM, compound concentration 1 uM, replicate 1
# [10] = 48 h, 1 µM, compound concentration 1 uM, replicate 2
# [11] = 48 h, 10 µM, compound concentration 10 uM, replicate 1
# [12] = 48 h, 10 µM, compound concentration 10 uM, replicate 2
smiles,measurement,setting,value
CCn1c(=O)c(-c2ccc(-c3cncs3)cc2Cl)cc2cnc(Nc3ccc(N4CCN(C)CC4)cc3)nc21,Population Apoptotic (%),[1],53%
same,Population Fragmented Nuclei (%),[1],26%
same,Population Healthy Nuclei (%),[1],37%
same,Population Hoechst High Intensity Objects (%),[1],17%
same,Population Membrane Permeable-Phenotype (%),[1],15%
same,Population Mitochondria Different-Phenotype (%),[1],0%
same,Population Mitotic Cells (%),[1],46%
same,Population Normal (%),[1],82%
same,Population Pyknosed Nuclei (%),[1],35%
same,Population Tubulin-Different-Phenotype (%),[1],36%
same,Total Cell Count,[1],108
same,Population Apoptotic (%),[2],75%
same,Population Fragmented Nuclei (%),[2],9%
same,Population Healthy Nuclei (%),[2],78%
same,Population Hoechst High Intensity Objects (%),[2],7%
same,Population Membrane Permeable-Phenotype (%),[2],3%
same,Population Mitochondria Different-Phenotype (%),[2],17%
same,Population Mitotic Cells (%),[2],25%
same,Population Normal (%),[2],92%
same,Population Pyknosed Nuclei (%),[2],11%
same,Population Tubulin-Different-Phenotype (%),[2],19%
same,Total Cell Count,[2],76
same,Population Apoptotic (%),[3],58%
same,Population Fragmented Nuclei (%),[3],45%
same,Population Healthy Nuclei (%),[3],9%
same,Population Hoechst High Intensity Objects (%),[3],46%
same,Population Membrane Permeable-Phenotype (%),[3],41%
same,Population Mitochondria Different-Phenotype (%),[3],8%
same,Population Mitotic Cells (%),[3],41%
same,Population Normal (%),[3],53%
same,Population Pyknosed Nuclei (%),[3],44%
same,Population Tubulin-Different-Phenotype (%),[3],50%
same,Total Cell Count,[3],230
same,Population Apoptotic (%),[4],11%
same,Population Fragmented Nuclei (%),[4],8%
same,Population Healthy Nuclei (%),[4],79%
same,Population Hoechst High Intensity Objects (%),[4],4%
same,Population Membrane Permeable-Phenotype (%),[4],5%
same,Population Mitochondria Different-Phenotype (%),[4],29%
same,Population Mitotic Cells (%),[4],88%
same,Population Normal (%),[4],96%
same,Population Pyknosed Nuclei (%),[4],12%
same,Population Tubulin-Different-Phenotype (%),[4],15%
same,Total Cell Count,[4],77
same,Population Apoptotic (%),[5],58%
same,Population Fragmented Nuclei (%),[5],26%
same,Population Healthy Nuclei (%),[5],47%
same,Population Hoechst High Intensity Objects (%),[5],16%
same,Population Membrane Permeable-Phenotype (%),[5],31%
same,Population Mitochondria Different-Phenotype (%),[5],0%
same,Population Mitotic Cells (%),[5],41%
same,Population Normal (%),[5],83%
same,Population Pyknosed Nuclei (%),[5],25%
same,Population Tubulin-Different-Phenotype (%),[5],40%
same,Total Cell Count,[5],111
same,Population Apoptotic (%),[6],46%
same,Population Fragmented Nuclei (%),[6],15%
same,Population Healthy Nuclei (%),[6],68%
same,Population Hoechst High Intensity Objects (%),[6],4%
same,Population Membrane Permeable-Phenotype (%),[6],1%
same,Population Mitochondria Different-Phenotype (%),[6],5%
same,Population Mitotic Cells (%),[6],53%
same,Population Normal (%),[6],95%
same,Population Pyknosed Nuclei (%),[6],16%
same,Population Tubulin-Different-Phenotype (%),[6],20%
same,Total Cell Count,[6],74
same,Population Apoptotic (%),[7],85%
same,Population Fragmented Nuclei (%),[7],44%
same,Population Healthy Nuclei (%),[7],6%
same,Population Hoechst High Intensity Objects (%),[7],53%
same,Population Membrane Permeable-Phenotype (%),[7],22%
same,Population Mitochondria Different-Phenotype (%),[7],0%
same,Population Mitotic Cells (%),[7],15%
same,Population Normal (%),[7],46%
same,Population Pyknosed Nuclei (%),[7],48%
same,Population Tubulin-Different-Phenotype (%),[7],27%
same,Total Cell Count,[7],615
same,Population Apoptotic (%),[8],27%
same,Population Fragmented Nuclei (%),[8],14%
same,Population Healthy Nuclei (%),[8],71%
same,Population Hoechst High Intensity Objects (%),[8],3%
same,Population Membrane Permeable-Phenotype (%),[8],7%
same,Population Mitochondria Different-Phenotype (%),[8],23%
same,Population Mitotic Cells (%),[8],72%
same,Population Normal (%),[8],96%
same,Population Pyknosed Nuclei (%),[8],14%
same,Population Tubulin-Different-Phenotype (%),[8],8%
same,Total Cell Count,[8],83
same,Population Apoptotic (%),[9],52%
same,Population Fragmented Nuclei (%),[9],36%
same,Population Healthy Nuclei (%),[9],39%
same,Population Hoechst High Intensity Objects (%),[9],10%
same,Population Membrane Permeable-Phenotype (%),[9],35%
same,Population Mitochondria Different-Phenotype (%),[9],2%
same,Population Mitotic Cells (%),[9],47%
same,Population Normal (%),[9],89%
same,Population Pyknosed Nuclei (%),[9],24%
same,Population Tubulin-Different-Phenotype (%),[9],32%
same,Total Cell Count,[9],105
same,Population Apoptotic (%),[10],0%
same,Population Fragmented Nuclei (%),[10],24%
same,Population Healthy Nuclei (%),[10],75%
same,Population Membrane Permeable-Phenotype (%),[10],5%
same,Population Mitochondria Different-Phenotype (%),[10],6%
same,Population Mitotic Cells (%),[10],0%
same,Population Pyknosed Nuclei (%),[10],0%
same,Population Tubulin-Different-Phenotype (%),[10],20%
same,Total Cell Count,[10],88
same,Population Apoptotic (%),[11],92%
same,Population Fragmented Nuclei (%),[11],44%
same,Population Healthy Nuclei (%),[11],5%
same,Population Hoechst High Intensity Objects (%),[11],59%
same,Population Membrane Permeable-Phenotype (%),[11],24%
same,Population Mitochondria Different-Phenotype (%),[11],0%
same,Population Mitotic Cells (%),[11],7%
same,Population Normal (%),[11],40%
same,Population Pyknosed Nuclei (%),[11],50%
same,Population Tubulin-Different-Phenotype (%),[11],10%
same,Total Cell Count,[11],1270
same,Population Apoptotic (%),[12],100%
same,Population Fragmented Nuclei (%),[12],43%
same,Population Healthy Nuclei (%),[12],55%
same,Population Hoechst High Intensity Objects (%),[12],11%
same,Population Membrane Permeable-Phenotype (%),[12],10%
same,Population Mitochondria Different-Phenotype (%),[12],4%
same,Population Mitotic Cells (%),[12],0%
same,Population Normal (%),[12],88%
same,Population Pyknosed Nuclei (%),[12],0%
same,Population Tubulin-Different-Phenotype (%),[12],52%
same,Total Cell Count,[12],139
